Where “and” joins values, the source holds several entries; their conditions need not be identical. Equal values may be shown once. Blank lines part the entries; values can stand above or below the molecule they belong to.
Tests used:
[1] = tested on: pooled HIM; test: Phase I biotransformation of DB289 in pooled HIM; assay type: in vitro ADME, human; conditions: for Phase I metabolite detection (HPLC/UV): 10 μM DB289, pooled HIM 0.2 mg/ml, NADPH, up to 120 min
In short: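 Test compound (10 μM) with pooled HIM (0.2 mg/ml) in 100 mM phosphate pH 7.4, 3.3 mM MgCl2. Equilibrated 5 min at 37°C, then started with 1 mM NADPH. Aliquots taken at 0, 15, 30 and 120 min were quenched in ice-cold acetonitrile and analysed by HPLC/UV. Metabolites were assigned by retention time against synthetic standards. Controls omitted NADPH, microsomal protein or substrate.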

[2] = tested on: human intestinal microsomes (HIM); test: Enzyme kinetics of M1 formation; assay type: in vitro ADME; conditions: for KMapp(1): 5 min
[3] = Enzyme kinetics of M1 formation; assay type: in vitro ADME, human; conditions: human
[4] = Solubility in the incubation buffer; assay type: physicochemical; conditions: highest concentration tested 25 μM
[5] = six healthy men, p.o. 14C-DB289, single-dose escalation; ref C. Olson, Immtech Pharmaceuticals Inc., personal communication; cited from earlier work
[6] = tested on: HLM; conditions: panel of HLM; ref Wang et al., 2006; cited from earlier work
[7] = tested on: pooled HLM (human liver microsomes); conditions: M1 formation, 0.02 mg/ml protein, 3 min, ref Wang et al., 2006; cited from earlier work
[8] = tested on: P450 enzymes of pooled HIM (M1 formation from DB289); test: Chemical inhibition of M1 formation in pooled HIM; assay type: biochemical, human
[9] = molecular target: T1, recombinant CYP4F2 (Homo sapiens, UniProt P78329); test: Effect of α-NF on M1 formation by recombinant CYP4F2; assay type: biochemical; conditions: recombinant CYP4F2, 1 μM α-NF, 3 μM DB289, P > 0.05
T1 sequence (P78329 5-520): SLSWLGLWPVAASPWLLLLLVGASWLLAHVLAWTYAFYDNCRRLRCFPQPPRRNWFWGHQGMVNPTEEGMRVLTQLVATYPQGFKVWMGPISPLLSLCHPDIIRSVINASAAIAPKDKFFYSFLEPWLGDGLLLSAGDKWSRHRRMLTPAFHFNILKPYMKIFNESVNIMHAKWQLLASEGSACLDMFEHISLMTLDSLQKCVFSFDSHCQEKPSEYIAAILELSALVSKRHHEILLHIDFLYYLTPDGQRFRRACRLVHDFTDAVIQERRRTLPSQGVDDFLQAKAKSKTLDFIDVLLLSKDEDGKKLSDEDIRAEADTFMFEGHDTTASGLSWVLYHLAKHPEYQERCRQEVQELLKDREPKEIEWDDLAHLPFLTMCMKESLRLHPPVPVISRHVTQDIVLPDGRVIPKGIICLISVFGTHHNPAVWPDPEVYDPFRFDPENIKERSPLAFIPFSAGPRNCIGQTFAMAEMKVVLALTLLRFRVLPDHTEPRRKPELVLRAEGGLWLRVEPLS

[10] = molecular target: recombinant CYP3A4 (Homo sapiens, UniProt P08684); test: Effect of α-NF on M1 formation by recombinant CYP3A4; assay type: biochemical; conditions: recombinant CYP3A4 10 pmol/ml, 1 μM α-NF, 3 μM DB289, 15 min, P < 0.05
recombinant CYP3A4, sequence (P08684 whole entry): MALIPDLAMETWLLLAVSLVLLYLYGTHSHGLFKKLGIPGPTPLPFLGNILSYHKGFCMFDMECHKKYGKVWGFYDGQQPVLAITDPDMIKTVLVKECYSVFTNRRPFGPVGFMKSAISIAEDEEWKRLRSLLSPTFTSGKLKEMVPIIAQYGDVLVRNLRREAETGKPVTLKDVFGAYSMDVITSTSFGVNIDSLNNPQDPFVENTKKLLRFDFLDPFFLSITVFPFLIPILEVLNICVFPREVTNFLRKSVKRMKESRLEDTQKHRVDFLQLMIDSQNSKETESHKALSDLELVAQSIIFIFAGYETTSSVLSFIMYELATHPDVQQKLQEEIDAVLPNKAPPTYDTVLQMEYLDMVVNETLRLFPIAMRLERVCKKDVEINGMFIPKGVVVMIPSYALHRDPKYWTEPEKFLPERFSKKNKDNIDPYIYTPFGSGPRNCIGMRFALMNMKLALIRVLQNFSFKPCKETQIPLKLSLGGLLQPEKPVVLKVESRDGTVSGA

[11] = molecular target: T2, recombinant CYP4F3B (Homo sapiens, UniProt Q08477); test: Effect of α-NF on M1 formation by recombinant CYP4F3B; assay type: biochemical; conditions: 1 μM α-NF, 3 μM DB289, P > 0.05
T2 sequence (Q08477 1-520 isoform Q08477-2): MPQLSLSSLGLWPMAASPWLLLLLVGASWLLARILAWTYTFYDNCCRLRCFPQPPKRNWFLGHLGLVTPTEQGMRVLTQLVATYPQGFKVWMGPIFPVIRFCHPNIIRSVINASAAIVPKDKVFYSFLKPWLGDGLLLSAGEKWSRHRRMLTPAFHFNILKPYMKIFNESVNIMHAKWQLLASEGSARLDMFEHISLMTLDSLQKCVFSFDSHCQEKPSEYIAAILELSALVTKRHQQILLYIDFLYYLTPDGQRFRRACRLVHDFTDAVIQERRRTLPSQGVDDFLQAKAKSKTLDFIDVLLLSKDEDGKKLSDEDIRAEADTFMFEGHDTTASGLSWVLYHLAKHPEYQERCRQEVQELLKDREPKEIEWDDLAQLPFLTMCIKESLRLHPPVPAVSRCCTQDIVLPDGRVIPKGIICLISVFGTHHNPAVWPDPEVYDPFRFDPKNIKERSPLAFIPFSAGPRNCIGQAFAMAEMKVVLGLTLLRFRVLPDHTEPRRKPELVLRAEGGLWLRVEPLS

[12] = molecular target: T3, recombinant CYP2J2 (Homo sapiens, UniProt P51589); test: Effect of α-NF on M1 formation by recombinant CYP2J2; assay type: biochemical; conditions: recombinant CYP2J2 10 pmol/ml, 1 μM α-NF, 3 μM DB289, P < 0.05
T3 sequence (P51589 1-502): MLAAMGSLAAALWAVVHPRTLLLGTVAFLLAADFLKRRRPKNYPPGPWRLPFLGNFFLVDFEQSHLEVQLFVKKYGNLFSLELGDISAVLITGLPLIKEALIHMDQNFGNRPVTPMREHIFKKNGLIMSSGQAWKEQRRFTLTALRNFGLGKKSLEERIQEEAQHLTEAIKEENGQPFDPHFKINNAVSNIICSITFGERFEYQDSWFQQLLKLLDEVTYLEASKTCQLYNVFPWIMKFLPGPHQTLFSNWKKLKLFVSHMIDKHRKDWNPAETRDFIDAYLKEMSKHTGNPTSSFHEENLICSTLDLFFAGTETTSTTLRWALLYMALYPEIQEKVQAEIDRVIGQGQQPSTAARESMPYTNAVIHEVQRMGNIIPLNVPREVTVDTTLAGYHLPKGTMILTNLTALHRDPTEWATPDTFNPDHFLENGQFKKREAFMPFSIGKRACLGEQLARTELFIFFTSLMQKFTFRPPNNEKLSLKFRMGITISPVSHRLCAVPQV

[13] = tested on: pooled HLM; test: Effect of α-NF on M1 formation by pooled HLM; assay type: biochemical, human; conditions: 1 μM α-NF, 3 μM DB289, P > 0.05
[14] = tested on: purified CYP4A11; conditions: higher for CYP4A11; ref Powell et al., 1998; cited from earlier work
[15] = tested on: recombinant CYP2J2; conditions: ref Hashizume et al. (2002); cited from earlier work
[16] = M1 formation, HIM 3, 0.2 mg/ml protein
[17] = M1 formation, HIM 7, 0.2 mg/ml protein
[18] = M1 formation, HIM 30, 0.2 mg/ml protein
[19] = M1 formation, HIM 31, 0.2 mg/ml protein

Structure (SMILES): O=c1cc(-c2ccccc2)oc2c1ccc1ccccc12 [α-NF, α-naphthoflavone]
activation of M1 formation ([8]; different lot of pooled HIM, 1 μM α-NF, 3 μM DB289, P < 0.05): 34%
activation of M1 formation ([8]; pooled HIM, 3 μM DB289 (Fig. 2A)): 43%
effect on M1 formation [9]: not significant
activation of M1 formation [10]: 120%
effect on M1 formation [11]: not significant
activation of M1 formation [12]: 55%
effect on M1 formation [13]: not significant

Structure (SMILES): CCCCCCCCCCCC(=O)O [lauric acid]
inhibition of M1 formation ([8]; pooled HIM 0.2 mg/ml, 3 μM DB289, 5 min, inhibitor concentration as in Fig. 2A): lack of inhibition

Structure (SMILES): CCCCC/C=C\C/C=C\C/C=C\C/C=C\CCCC(=O)O [arachidonic acid]
Km of 20-HETE formation, CYP4A11 relative to CYP4F2 [14]: 10 fold

Structure (SMILES): CC(C)(C)c1ccc(C(=O)CCCN2CCC(OC(c3ccccc3)c3ccccc3)CC2)cc1 [ebastine]
Km [15]: 1.3 µM

Second part, led by results:

Phase I metabolite detection (HPLC/UV) [1]: identified
Structure (SMILES): CON=C(N)c1ccc(-c2ccc(-c3ccc(C(=N)N)cc3)o2)cc1 [M3]

Phase I metabolite detection (HPLC/UV) [1]: not detected
Structure (SMILES): N=C(N)c1ccc(-c2ccc(-c3ccc(C(N)=NO)cc3)o2)cc1 [M4]

total intrinsic clearance of M1 formation by HIM relative to pooled HLM ([2]; HIM versus pooled HLM): at most 10%
Vmax(1) ([2]; M1 formation, HIM 1, 0.2 mg/ml protein): 0.12 nmol/min/mg protein
KMapp(1) ([2]; M1 formation, HIM 1, 0.2 mg/ml protein, biphasic): 0.8 µM
Vmax(1) ([2]; M1 formation, HIM 2, 0.1 mg/ml protein): 0.42 nmol/min/mg protein
KMapp(1) ([2]; M1 formation, HIM 2, 0.1 mg/ml protein, biphasic): 0.7 µM
Vmax(1) [2, 16]: 0.24 nmol/min/mg protein
KMapp(1) [2, 16]: 1.3 µM
Vmax(1) [2, 17]: 0.89 nmol/min/mg protein
KMapp(1) [2, 17]: 1.3 µM
KMapp(1) ([2]; M1 formation, HIM 12, 0.2 mg/ml protein): 2.3 µM
KMapp(1) ([2]; M1 formation, HIM 23A, 0.2 mg/ml protein, biphasic): 2.4 µM
Vmax(1) [2, 18]: 0.19 nmol/min/mg protein
KMapp(1) [2, 18]: 0.6 µM
Vmax(1) [2, 19]: 0.02 nmol/min/mg protein
KMapp(1) [2, 19]: 1.4 µM
Vmax(1) ([2]; M1 formation, HIM 32, 0.1 mg/ml protein): 0.44 nmol/min/mg protein
KMapp(1) ([2]; M1 formation, HIM 32, 0.1 mg/ml protein, 37°C): 0.6 µM
KMapp(1), average ([2]; M1 formation, nine individual HIM): 1.3 µM
Vmax(1) ([2]; M1 formation, pooled HIM, 0.2 mg/ml protein): 0.19 nmol/min/mg protein
KMapp(1) ([2]; M1 formation, pooled HIM, 0.2 mg/ml protein, biphasic): 0.7 µM
microsomal CLint ([3]; human intestinal microsomes (individual HIM 32), pH 7.4, CL′int(1), M1 formation, HIM 32, Vmax(1)/KMapp(1)): 730 µL/min/mg
microsomal CLint ([3]; human intestinal microsomes (pooled and nine individual HIM), pH 7.4, total intrinsic clearance [CL′int(1) + CL′int(2)] of M1 formation, range, HIM): 10 to 730 µL/min/mg
solubility in the incubation buffer [4]: limited
Structure (SMILES): CONC(=N)c1ccc(-c2ccc(-c3ccc(C(=N)NOC)cc3)o2)cc1 [DB289, 2,5-bis(4-amidinophenyl)furan-bis-O-methylamidoxime]
coefficient of variation for Cmax [5]: approximately 50%
coefficient of variation for area under the curve [5]: approximately 50%
coefficient of variation for terminal half-life [5]: approximately 50%
variation in M1 formation rates [6]: 4 fold and ~ 4 fold
KMapp(1) [7]: 0.5 µM

Phase I metabolite detection (HPLC/UV) [1]: identified
Structure (SMILES): NC(=NO)c1ccc(-c2ccc(-c3ccc(C(N)=NO)cc3)o2)cc1 [M2]

Phase I metabolite detection (HPLC/UV) [1]: not detected
Structure (SMILES): N=C(N)c1ccc(-c2ccc(-c3ccc(C(=N)N)cc3)o2)cc1 [DB75, 2,5-bis(4-amidinophenyl) furan]

Phase I metabolite detection (HPLC/UV) [1]: identified
fraction of M1 further metabolized ([1]; within the first 15 min of incubation, 10 μM DB289, pooled HIM): Less than 10%
Structure (SMILES): CON=C(N)c1ccc(-c2ccc(-c3ccc(C(N)=NO)cc3)o2)cc1 [M1]

From article PMC2364724 (Drug metabolism and disposition: the biological fate of …, 2007)
